Compound activity as filed in PubChem BioAssay.
Calb FLC = affects C. albicans growth with fluconazole. C. albicans CaCi-2 (fluconazole-resistant clinical isolate) + fluconazole, Alamar Blue growth, 48 h. growth inhibition, % (no concentration beside the values). actives 0.57% (n = 300,000). AID 1979;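 active = growth inhibition above about 58% in most replicates, limit read from the data, passing the limit was not always enough; inconclusive = exactly half the replicates above a set limit; inactive = most replicates below a set limit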;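 also: all wells also contain fluconazole at 8 µg/ml as a sub-toxic cotreatment; 0% = median of DMSO wells and 100% = median of geldanamycin control wells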
NALP1 inh = inhibitors of NALP1 inflammasome in yeast | S. cerevisiae NALP1/ASC/caspase-1 growth, X-gal OD620, 72 h | inhibition, % at 10 µM | actives 0.61% (n = 280,000); in the data active = inhibition mostly above about 24%, no sharp cut-off; inactive = mostly below about 32%
T cruzi inh = blocks replication of Trypanosoma cruzi | inhibition, % (concentration not given with the values) | T. cruzi beta-gal in NIH3T3, luminescence, 90 h | actives 1.4% (n = 300,000) | AID 1885;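 active = mean inhibition across valid replicates above about 55%, limit read from the data; inconclusive = mean below that limit but half or more replicates reach it; inactive = mean below it, under half of replicates reach it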;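 also: signal also drops with host cell toxicity which is not excluded here; 0% = plate median of DMSO wells and 100% = zero luminescence signal; higher percent means less beta-gal luminescence so fewer parasites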
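Material: NIH/3T3 host cells with β-galactosidase reporter T. cruzi; Input: 5,000 host fibroblasts per well; Medium: DMEM, 2% fetal bovine serum; Compound: 50 nL DMSO compound solution per well; Schedule: 3 h host attachment, then at least 90 h co-culture; Detection: luminescent β-galactosidase signal after 60 min lysis.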
Lmaj promast = reduces viability of Leishmania major promastigotes. resazurin fluorescence viability. inhibition, % at 10 µM. actives 9% (n = 200,000); in the data active = inhibition above about 50%;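 also: promastigotes grown with compound for 44 hours at 28 °C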
PolyA inhibitor = blocks polyadenylation in yeast reporter cells | actives 0.02% (n = 300,000) | S. cerevisiae SKY197-pL101 polyadenylation reporter, beta-gal luminescence; efflux-impaired pdr1/pdr3 knockout yeast; score 100 = 6 SD above DMSO | AID 1875 | activity score, % at 12 µM;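 active = lowest replicate activity score at least 50, where 100 means six control SD above control mean; inconclusive = lowest score under 50 but half or more replicates reach 50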;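 also: yeast exposed to compound for 9 h at 30 °C; higher score means more reporter readthrough which indicates perturbed polyadenylation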
NALP3 yeast inh = inhibitors of NALP3 inflammasome in yeast; actives 0.39% (n = 330,000); inhibition, % at 10 µM; Yeast reconstituted NLRP3/ASC/caspase-1, beta-gal luminescence, 24 h;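 active = inhibition of 50% or more; inactive = inhibition below 50%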;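 also: plate controls were induced DMSO wells for no effect and uninduced yeast grown without galactose for full effect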
Starred values were filed as active, the others as inactive; u = inconclusive; x = not tested or not shown. Shown is part of a subset that was picked to be rich in hits.

SMILES	Calb FLC	NALP1 inh	T cruzi inh	Lmaj promast	PolyA inhibitor	NALP3 yeast inh
CCOc1ccc2[nH]c(=O)c(CN(Cc3cccs3)C(CC)c3nnnn3C(C)(C)CC)cc2c1 (configuration not stated)	12	12	47	75*	-18	x
CCN(CC)S(=O)(=O)c1ccc(NN=C2CCN(C)CC2)c([N+](=O)[O-])c1	-26	2	58*	81*	-11	9
CCOc1ccccc1NC(=O)CSc1nnc(-c2ccccc2Cl)n1Cc1ccco1	-5	6	23	51*	2	16
Fc1ccc(-n2nnc(-c3cccnc3)n2)cc1	-20	0	-16	3	-7	0
C1=CCC(CN2CCN(C3CCCCCC3)CC2)CC1 (configuration not stated)	-19	-2	34	90*	-2	25
COc1ccc(NS(=O)(=O)c2cc(NC(=O)[C@@H](NC(N)=O)C(C)C)ccc2C)cc1	0	x	-12	x	10	-14
NC(=O)CCC(NC(=O)c1ccc(Cl)cc1)C(=O)O (configuration not stated)	-4	-2	3	2	5	17
O=C(NCc1ccccc1)C(=O)NCC(c1ccco1)N1CCN(c2ccccc2F)CC1 (configuration not stated)	7	-9	-9	12	-10	-11
Cc1ccc(-n2nc3c(c2NC(=O)c2c(-c4ccccc4Cl)noc2C)CS(=O)(=O)C3)c(C)c1	4	24	13	16	6	3
O=C(Cc1ccccc1F)Nc1nc(-c2cccnc2)cs1	u	-23	-1	52*	15	-3
CCOC(=O)N1CCC(Nc2cccc(SC)c2)CC1	11	-4	20	96*	-3	2
C=C(C(=O)c1ccccc1)C(C)C(=C)C(=O)c1ccccc1	-6	46	-9	100*	-12	x
O=C(CCCN1C(=O)/C(=C/c2ccccc2OC(F)F)SC1=S)Nc1cccnc1	x	x	x	x	x	24
COc1ccc(OC)c(S(=O)(=O)N2CCN(c3ccccc3OC)CC2)c1	-1	6	28	x	-19	15
CC(C)c1ccc(CNn2cnnc2)cc1	2	20	-3	x	5	21
COc1ccccc1N(C)S(=O)(=O)c1ccc(C(=O)Nc2nc(C)cs2)cc1	-22	-8	2	99*	-11	12
O=C(CNc1ccccc1)Nc1ccc(F)cc1	-5	28*	-19	5	17	25
O=[N+]([O-])c1ccccc1OCCN1CCOCC1	13	14	-11	x	2	14
O=C(Nc1ccc2c(c1)OCCO2)c1cccc2nc3ccccc3nc12	52	-1	65*	-2	-22	11
COc1cc(/C=N/NC(N)=S)ccc1OCc1ccc(C)cc1	18	-3	58*	100*	-14	36
C=CCSc1nc2ccccc2n1C(=O)/C=C/c1ccc(OC)c(OC)c1	3	14	-9	71*	16	x
O=C(O)CCCCNCc1ccccc1	-4	40*	-13	-6	-3	7
CCCN(CCC)C1=CC(=[N+]2CCCC2)CC(C)(C)C1	-66	16	60*	100*	6	16
CC(C)[C@H](NS(=O)(=O)c1ccccc1)C(=O)Nc1ccccc1N1CCOCC1	x	x	x	x	x	4
CCC(C)(C)NC(=O)C(c1ccccc1Cl)N(C(=O)CCC(=O)Nc1cc(C)on1)C(C)(C)C (configuration not stated)	4	16	11	x	-2	13
SMILES	Calb FLC	NALP1 inh	T cruzi inh	Lmaj promast	PolyA inhibitor	NALP3 yeast inh
Cc1cc(C)c(OCCCCN2CCC(C)CC2)c(Br)c1	-21	18	30	98*	-10	19
COCCN(C(=O)COC(=O)c1ccc(C)s1)c1c(N)n(Cc2ccccc2)c(=O)[nH]c1=O	-1	x	-12	x	-7	31
CCOC(=O)c1sc2ncn(C(CC)C(=O)OCC)c(=O)c2c1C (configuration not stated)	-19	4	-7	99*	-19	23
COc1cc(CNCC(O)c2ccccc2)ccc1OCc1ccc(Cl)nc1 (configuration not stated)	15	7	17	100*	4	22
Cc1nn(Cc2c(F)c(F)c(F)c(F)c2F)c(C)c1NC(=O)c1cccc(COc2ccccc2Cl)c1	-4	-6	33	-7	5	-4
Cc1cc(C)n(CCc2nc(-c3ccc(-c4ccccc4)cc3)cs2)n1	27	26	-30	-10	-31	-7
O=C(NN=C1C2CC3CC(C2)CC1C3)c1cc(Cl)ccc1O	u	-7	-19	-9	13	8
O=C(NC1CCCCC1)C(c1ccc(F)cc1)N(Cc1ccco1)C(=O)c1csnn1 (configuration not stated)	2	10	-2	x	-6	19
Cn1c(N)c(C(=O)COC(=O)c2ccc(Cl)c(S(=O)(=O)N3CCCCC3)c2)c(=O)n(C)c1=O	17	12	-4	88*	15	9
Cc1cccc(Nc2nc(N)nc(CCl)n2)c1C	-12	x	30	x	-10	-9
CC(C)(C)c1ccc(OCCCC(=O)NC2=NCCS2)cc1	2	36*	-11	-3	-31	35
COc1ccc(CC(=O)OC(C)CN2CCCCC2)cc1 (configuration not stated)	22	-3	-10	-8	13	-3
CCOC(=O)c1cc(CC)sc1NC(=O)CN1CCN(C(=O)c2ccco2)CC1	-1	9	35	x	3	23
O=C(Nc1nc2ccccc2n1CCN1CCOCC1)c1ccc(COc2ccccc2Br)o1	18	4	34	55*	-6	10
CC1CCCC(NC(=O)CN(C)CC(=O)Nc2ccc(F)cc2)C1C (configuration not stated)	x	x	x	x	x	-1
Cc1ccc(SCC(=O)NC(=O)NC2CCCC2)c(C)c1	x	x	x	x	x	40
O=C(N/N=C\c1c(O)ccc2ccccc12)c1ccc(Cn2cccn2)o1	20	25	14	98*	-20	8
CCOCCCNC(=O)/C(C#N)=C/c1ccc(C(=O)OC)cc1	-3	5	-20	58*	-6	18
Cn1c(C(=O)NCCN2CCN(Cc3ccccc3)CC2)cc2c(=O)n(C)c3ccccc3c21	-4	12	9	x	-11	18
Cc1ccc(-n2nnnc2C(Cl)(Cl)c2nnnn2-c2ccc(C)cc2)cc1	103*	-16	63*	9	-107	50
